Measurements as given in ChEMBL document CHEMBL1128183, “Hypoxia-selective agents derived from 2-quinoxalinecarbonitrile 1,4-di-N-oxides. 2” (1995).

Assays:
V79 = experiment: Concentration giving 1% of control V79 cells survival in hypoxia; format: functional, Cricetulus griseus
In short: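 V79 Chinese hamster lung fibroblasts, trypsinized from exponential monolayers into suspension (2 × 10^4 cells/mL, EMEM + 10% FBS + 10 mM HEPES), gassed with nitrogen 30 min before and throughout 2 h drug exposure; duplicate flasks per dose. Cells replated, colonies (>64 cells) counted after 7 days at 37 °C; dose-response curve gives micromolar dose for 1% of control survival.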

[1] = Hypoxia cytotoxicity ratio (HCR), calculated by dividing the dose in air by the dose in hypoxia giving 1% control cell survival.; format: functional
In short: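 Suspension cultures of V79 cells gassed continuously with pure air or nitrogen (30 min pre-gassing, then 2 h exposure), two flasks per dose, DMSO and nitracrine 0.06 μM controls. Clonogenic survival from plating efficiency relative to control after 7-day colony growth; ratio = air dose over hypoxic dose each giving 1% control survival, from dose-response curves.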

| SMILES | Potency (V79) [nM] | HCR [1] |
| --- | --- | --- |
| N#Cc1c[n+]([O-])c2cc(F)c(F)cc2[n+]1[O-] | 300 | 5 |
| COc1cc2c(cc1Cl)[n+]([O-])cc(C#N)[n+]2[O-] | 400 | >50 |
| CN(C)CCCNc1c(C#N)[n+]([O-])c2cc(F)ccc2[n+]1[O-] | 600 | 170 |
| N#Cc1c[n+]([O-])c2ccc(Cl)cc2[n+]1[O-] | 3000 | 30 |
| CN(CCCNc1c(C#N)[n+]([O-])c2cc(Cl)ccc2[n+]1[O-])CCCNc1c(C#N)[n+]([O-])c2cc(Cl)ccc2[n+]1[O-] | 700 | 10 |
| N#Cc1c(N)[n+]([O-])c2ccccc2[n+]1[O-] | 30000 | 80 |
| N#Cc1c(NCCO)[n+]([O-])c2ccc(Cl)cc2[n+]1[O-] | 4000 | 75 |
| N#Cc1c[n+]([O-])c2ccc(-c3ccc([N+](=O)[O-])cc3)cc2[n+]1[O-] | 200 | 200 |
| Cc1ccc2c(c1)[n+]([O-])c(C#N)c[n+]2[O-] | 6000 | 200 |
| N#Cc1c[n+]([O-])c2cc(Cl)c(Cl)cc2[n+]1[O-] | 700 | 10 |
| N#Cc1c(N)[n+]([O-])c2cc(F)c(F)cc2[n+]1[O-] | 1000 | <10 |
| Cc1cc2c(cc1C)[n+]([O-])c(C#N)c[n+]2[O-] | 14000 | >7 |
| CCN(CC)CCNc1c(C#N)[n+]([O-])c2cc(C)ccc2[n+]1[O-] | 3000 | 100 |
| N#Cc1c(NCCCN2CCOCC2)[n+]([O-])c2cc(Cl)ccc2[n+]1[O-] | 800 | >125 |
| CN(C)CCCNc1c(C#N)[n+]([O-])c2cc(C(F)(F)F)ccc2[n+]1[O-] | 300 | 340 |
| CN(C)CCCNc1c(C#N)[n+]([O-])c2cc(Cl)ccc2[n+]1[O-] | 400 | 250 |
| CCN(CC)CCNc1c(C#N)[n+]([O-])c2cc(Cl)ccc2[n+]1[O-] | 500 | 40 |
| COc1ccc2c(c1)[n+]([O-])c(C#N)c(NCCCN(C)C)[n+]2[O-] | 2000 | 200 |
| N#Cc1c(N)[n+]([O-])c2ccc(Cl)cc2[n+]1[O-] | 9000 | 150 |
| COc1ccc2c(c1)[n+]([O-])c(C#N)c[n+]2[O-] | 5000 | >200 |

| SMILES | Potency (V79) [nM] | HCR [1] |
| --- | --- | --- |
| COc1ccc2c(c1)[n+]([O-])c(C#N)c(N)[n+]2[O-] | 30000 | >10 |
| CN(C)CCNc1c(C#N)[n+]([O-])c2cc(Cl)ccc2[n+]1[O-] | 300 | 100 |
| N#Cc1c(N)[n+]([O-])c2cc(Cl)c(Cl)cc2[n+]1[O-] | 1000 | 80 |
| N#Cc1c(NCCCn2ccnc2)[n+]([O-])c2ccc(Cl)cc2[n+]1[O-] | 2000 | >50 |
| CN(C)CCCNc1c(C#N)[n+]([O-])c2ccccc2[n+]1[O-] | 1000 | 300 |
| COc1cc2c(cc1Cl)[n+]([O-])c(N)c(C#N)[n+]2[O-] | 10000 | <10 |
| N#Cc1c[n+]([O-])c2ccc(C(F)(F)F)cc2[n+]1[O-] | 6000 | 80 |
| Nc1n[n+]([O-])c2ccccc2[n+]1[O-] [TIRAPAZAMINE] | 30000 | 75 |
| N#Cc1c[n+]([O-])c2ccc(F)cc2[n+]1[O-] | 2000 | >50 |
| Cc1ccc2c(c1)[n+]([O-])c(C#N)c(NCCCN(C)C)[n+]2[O-] | 1000 | 300 |
| N#Cc1c(N)[n+]([O-])c2ccc(-c3ccc([N+](=O)[O-])cc3)cc2[n+]1[O-] | 4000 | 15 |
| N#Cc1c(N)[n+]([O-])c2ccc(F)cc2[n+]1[O-] | 15000 | 100 |
| N#Cc1c(N)[n+]([O-])c2ccc(C(F)(F)F)cc2[n+]1[O-] | 7000 | 75 |
| CCN(CC)CCNc1c(C#N)[n+]([O-])c2cc(OC)ccc2[n+]1[O-] | 1000 | 100 |
| N#Cc1c[n+]([O-])c2ccccc2[n+]1[O-] | 5000 | >100 |
| CCN(CC)CCNc1c(C#N)[n+]([O-])c2cc(F)ccc2[n+]1[O-] | 400 | 75 |
| CCN(CC)CCNc1c(C#N)[n+]([O-])c2cc(C(F)(F)F)ccc2[n+]1[O-] | 600 | 50 |
| Cc1c(C#N)[n+]([O-])c2ccccc2[n+]1[O-] | 10000 | 15 |
| N#Cc1c(NCCCN2CCOCC2)[n+]([O-])c2ccc(Cl)cc2[n+]1[O-] | 2000 | 300 |
| CCN(CC)CCNc1c(C#N)[n+]([O-])c2ccccc2[n+]1[O-] | 900 | 120 |
